Experimental data: ChEMBL document CHEMBL1154352, “Toll-like receptor 7 selective synthetic oligoribonucleotide agonists: synthesis and structure-activity relationship studies” (J Med Chem, 2009)
The source made the active and inactive calls. No cut-off for these calls is given here.

Tests used:
Homo sapiens [1] = species: Homo sapiens; assay: Immunostimulatory activity in human mDC assessed as induction of IFNalpha at 100 ug/ml after 24 hrs; assay type: functional
Outline: (§1)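 Human mDCs isolated from PBMCs by CD19+ B-cell depletion then BDCA1 positive selection; plated at 1 × 10^6 cells/mL, compounds in PBS, 37 °C for 24 h; supernatant cytokines by human Luminex multiplex. Representative of four independent experiments.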

Homo sapiens [2] = species: Homo sapiens; assay: Immunostimulatory activity in human mDC assessed as induction of TNFalpha at 100 ug/ml after 24 hrs; assay type: functional; outline: as §1
PBMC [3] = assay: Immunomodulatory activity in human PBMC assessed as induction of MIP1alpha at 50 ug/ml after 24 hrs; assay type: functional, cell-based
Outline: (§2)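 Human PBMCs plated at 5 × 10^6 cells/mL; compounds dissolved in PBS added at various concentrations, 37 °C for 24 h. Supernatant cytokines/chemokines quantified with human Luminex multiplex kit.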

Homo sapiens [4] = species: Homo sapiens; assay: Immunostimulatory activity in human mDC assessed as induction of IL12 at 100 ug/ml after 24 hrs; assay type: functional; outline: as §1
PBMC [5] = assay: Immunomodulatory activity in human PBMC assessed as induction of MIP1beta at 50 ug/ml after 24 hrs; assay type: functional, cell-based; outline: as §2
Mus musculus = assay: Immunomodulatory activity in C57BL/6 mouse assessed as induction of IL12 release at 25 mg/kg, sc after 2 hrs by ELISA; assay type: functional, organism-based; parameters: dose 25 mg/kg
Outline: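 Female C57BL/6 wild-type mice, 5–8 weeks old, n=3; compounds given subcutaneously at 10 or 25 mg/kg. Retro-orbital blood at 2 h; serum cytokines by mouse Luminex multiplex or IL-12 ELISA.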

PBMC [6] = assay: Immunomodulatory activity in human PBMC assessed as induction of TNFalpha at 50 ug/ml after 24 hrs; assay type: functional, cell-based; outline: as §2
PBMC [7] = assay: Immunomodulatory activity in human PBMC assessed as induction of IP10 at 50 ug/ml after 24 hrs; assay type: functional, cell-based; outline: as §2
[8] = target: T1, Toll-like receptor 8 (Homo sapiens) (UniProt Q9NR97); assay: Activation of human TLR8 expressed in HEK293XL assessed as induction of NF-kappaB activity by reporter gene assay
T1 sequence (whole entry): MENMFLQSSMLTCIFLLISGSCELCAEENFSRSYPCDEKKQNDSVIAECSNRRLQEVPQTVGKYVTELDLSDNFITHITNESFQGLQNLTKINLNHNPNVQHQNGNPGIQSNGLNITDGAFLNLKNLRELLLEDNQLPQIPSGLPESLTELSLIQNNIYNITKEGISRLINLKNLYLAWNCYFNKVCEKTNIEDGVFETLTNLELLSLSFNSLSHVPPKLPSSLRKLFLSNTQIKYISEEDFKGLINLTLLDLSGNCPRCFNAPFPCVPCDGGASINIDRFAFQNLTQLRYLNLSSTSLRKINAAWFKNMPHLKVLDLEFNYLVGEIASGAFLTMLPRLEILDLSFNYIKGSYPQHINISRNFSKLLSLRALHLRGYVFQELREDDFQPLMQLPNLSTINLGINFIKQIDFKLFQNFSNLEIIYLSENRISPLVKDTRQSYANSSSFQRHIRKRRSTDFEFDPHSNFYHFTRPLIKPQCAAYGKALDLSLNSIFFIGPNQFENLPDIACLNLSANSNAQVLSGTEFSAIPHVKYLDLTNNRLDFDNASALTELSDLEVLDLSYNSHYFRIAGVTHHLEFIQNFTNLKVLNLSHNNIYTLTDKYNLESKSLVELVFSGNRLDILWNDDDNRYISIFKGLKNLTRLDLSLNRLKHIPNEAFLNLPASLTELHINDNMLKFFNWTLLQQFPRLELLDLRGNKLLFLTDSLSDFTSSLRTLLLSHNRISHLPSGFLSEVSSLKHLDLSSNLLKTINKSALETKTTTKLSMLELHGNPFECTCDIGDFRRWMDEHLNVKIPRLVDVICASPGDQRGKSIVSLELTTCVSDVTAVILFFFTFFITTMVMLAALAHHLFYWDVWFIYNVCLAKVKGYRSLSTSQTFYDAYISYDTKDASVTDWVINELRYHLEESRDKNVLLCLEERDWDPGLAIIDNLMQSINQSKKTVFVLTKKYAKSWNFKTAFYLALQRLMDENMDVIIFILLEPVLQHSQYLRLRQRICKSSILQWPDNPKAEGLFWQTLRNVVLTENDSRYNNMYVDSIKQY
Outline: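 HEK293 cells stably expressing human TLR7 or TLR8, transiently transfected with SEAP reporter plasmid; medium replaced, SIMRA compounds added, 18 h incubation. Supernatant SEAP measured by QuantiBlue; expressed as fold increase in NF-κB activity over PBS control. Tabulated data at 50 μg/mL, representative of three independent experiments.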

PBMC [9] = assay: Immunomodulatory activity in human PBMC assessed as induction of IFNalpha at 50 ug/ml after 24 hrs; assay type: functional, cell-based; outline: as §2
Homo sapiens [10] = species: Homo sapiens; assay: Immunostimulatory activity in human mDC assessed as induction of IP10 at 100 ug/ml after 24 hrs; assay type: functional; outline: as §1

Structure (SMILES) | Activity (Homo sapiens [1]) | Activity (Homo sapiens [2]) | Activity (PBMC [3]) | Activity (Homo sapiens [4]) | Activity (PBMC [5]) | Activity (Mus musculus) | Activity (PBMC [6]) | Activity (PBMC [7]) | Activity [8] | Activity (PBMC [9]) | Activity (Homo sapiens [10])
Nc1ccn([C@@H]2O[C@H](COP(=O)(S)O[C@H]3[C@@H](O)[C@H](n4cnc5c(N)ncnc54)O[C@@H]3CO)[C@@H](OP(=O)(S)OC[C@H]3O[C@@H](n4ccc(=O)[nH]c4=O)[C@H](O)[C@@H]3OP(=O)(S)OC[C@H]3O[C@@H](n4ccc(=O)[nH]c4=O)[C@H](O)[C@@H]3OP(=O)(S)OC[C@H]3O[C@@H](n4ccc5c(=O)[nH]c(N)nc54)[C@H](O)[C@@H]3OP(=O)(S)OC[C@H]3O[C@@H](n4cnc5c(N)ncnc54)[C@H](O)[C@@H]3OP(=O)(S)OC[C@H]3O[C@@H](n4cnc5c(N)ncnc54)[C@H](O)[C@@H]3OP(=O)(S)OC[C@H]3O[C@@H](n4ccc5c(=O)[nH]c(N)nc54)[C@H](O)[C@@H]3OP(=O)(S)OC[C@H]3O[C@@H](n4ccc(N)nc4=O)[C@H](O)[C@@H]3OP(=O)(S)OC[C@H]3O[C@@H](n4ccc(=O)[nH]c4=O)[C@H](O)[C@@H]3OP(=O)(S)OC[C@H]3O[C@@H](n4ccc(=O)[nH]c4=O)[C@H](O)[C@@H]3OP(=O)(S)OCC(O)COP(=O)(S)O[C@H]3[C@@H](O)[C@H](n4ccc(=O)[nH]c4=O)O[C@@H]3COP(=O)(S)O[C@H]3[C@@H](O)[C@H](n4ccc(=O)[nH]c4=O)O[C@@H]3COP(=O)(S)O[C@H]3[C@@H](O)[C@H](n4ccc(N)nc4=O)O[C@@H]3COP(=O)(S)O[C@H]3[C@@H](O)[C@H](n4ccc5c(=O)[nH]c(N)nc54)O[C@@H]3COP(=O)(S)O[C@H]3[C@@H](O)[C@H](n4cnc5c(N)ncnc54)O[C@@H]3COP(=O)(S)O[C@H]3[C@@H](O)[C@H](n4cnc5c(N)ncnc54)O[C@@H]3COP(=O)(S)O[C@H]3[C@@H](O)[C@H](n4ccc5c(=O)[nH]c(N)nc54)O[C@@H]3COP(=O)(S)O[C@H]3[C@@H](O)[C@H](n4ccc(=O)[nH]c4=O)O[C@@H]3COP(=O)(S)O[C@H]3[C@@H](O)[C@H](n4ccc(=O)[nH]c4=O)O[C@@H]3COP(=O)(S)O[C@H]3[C@@H](O)[C@H](n4ccc(N)nc4=O)O[C@@H]3COP(=O)(S)O[C@H]3[C@@H](O)[C@H](n4cnc5c(N)ncnc54)O[C@@H]3CO)[C@H]2O)c(=O)n1 (some centres not stated) | Active | Active | 5630 pg/mL | Active | 9220 pg/mL | Active | 76 pg/mL | 287 pg/mL | Active | 230 pg/mL | Active
Nc1ccn([C@@H]2O[C@H](COP(=O)(S)O[C@H]3[C@@H](O)[C@H](n4cnc5c(N)ncnc54)O[C@@H]3CO)[C@@H](OP(=O)(S)OC[C@H]3O[C@@H](n4ccc(=O)[nH]c4=O)[C@H](O)[C@@H]3OP(=O)(S)OC[C@H]3O[C@@H](n4ccc(=O)[nH]c4=O)[C@H](O)[C@@H]3OP(=O)(S)OC[C@H]3O[C@@H](n4ccc5c(=O)[nH]c(N)nc54)[C@H](O)[C@@H]3OP(=O)(S)OC[C@H]3O[C@@H](n4cnc5c(N)ncnc54)[C@H](O)[C@@H]3OP(=O)(S)OC[C@H]3O[C@@H](n4ccc(N)nc4=O)[C@H](O)[C@@H]3OP(=O)(S)OC[C@H]3O[C@@H](n4ccc5c(=O)[nH]c(N)nc54)[C@H](O)[C@@H]3OP(=O)(S)OC[C@H]3O[C@@H](n4cnc5c(N)ncnc54)[C@H](O)[C@@H]3OP(=O)(S)OC[C@H]3O[C@@H](n4ccc(=O)[nH]c4=O)[C@H](O)[C@@H]3OP(=O)(S)OC[C@H]3O[C@@H](n4ccc(=O)[nH]c4=O)[C@H](O)[C@@H]3OP(=O)(S)OCC(O)COP(=O)(S)O[C@H]3[C@@H](O)[C@H](n4ccc(=O)[nH]c4=O)O[C@@H]3COP(=O)(S)O[C@H]3[C@@H](O)[C@H](n4ccc(=O)[nH]c4=O)O[C@@H]3COP(=O)(S)O[C@H]3[C@@H](O)[C@H](n4cnc5c(N)ncnc54)O[C@@H]3COP(=O)(S)O[C@H]3[C@@H](O)[C@H](n4ccc5c(=O)[nH]c(N)nc54)O[C@@H]3COP(=O)(S)O[C@H]3[C@@H](O)[C@H](n4ccc(N)nc4=O)O[C@@H]3COP(=O)(S)O[C@H]3[C@@H](O)[C@H](n4cnc5c(N)ncnc54)O[C@@H]3COP(=O)(S)O[C@H]3[C@@H](O)[C@H](n4ccc5c(=O)[nH]c(N)nc54)O[C@@H]3COP(=O)(S)O[C@H]3[C@@H](O)[C@H](n4ccc(=O)[nH]c4=O)O[C@@H]3COP(=O)(S)O[C@H]3[C@@H](O)[C@H](n4ccc(=O)[nH]c4=O)O[C@@H]3COP(=O)(S)O[C@H]3[C@@H](O)[C@H](n4ccc(N)nc4=O)O[C@@H]3COP(=O)(S)O[C@H]3[C@@H](O)[C@H](n4cnc5c(N)ncnc54)O[C@@H]3CO)[C@H]2O)c(=O)n1 (some centres not stated) | Active | Active | 3620 pg/mL | Active | 7330 pg/mL | Active | 174 pg/mL | 199 pg/mL | Active | 106 pg/mL | Active
